Screening results as filed in PubChem.
Only a sample is shown.
HKDC1 act – increases human hexokinase HKDC1 activity; recombinant HKDC1, G6PDH/diaphorase resazurin fluorescence; active compounds read low; 0.056% of 340,000 active; activity change, negative = activation, % at 20 µM; Q2TB90; AID 493187;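 active means activation of 40% or more at 20 µM, a change of -40% or lower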
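Material: in-house human HKDC1 enzyme, G6PDH and diaphorase coupling enzymes | Quantity: HKDC1 at 5 µg/mL final | Medium: Tris buffer at pH 8.0 containing MgCl2 | Compound dosing: 20 µM single dose | Schedule: 90 min reaction at room temperature, dark | Measured by: Resorufin fluorescence, 525/613 nm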
Numbers stand for hits; i = inactive.

SMILES	HKDC1 act
O=C1C=C(c2c(O)ccc3ccccc23)c2ccccc2C1=O	i
Cc1ccc(C2=NNC(=Nc3ccc(F)cc3)SC2)cc1	-69.6
COc1ccc(C2=CC3=C(Br)C(=O)C(C)(OC(=O)C4CCCC4)C(=O)C3=CO2)cc1 (configuration not stated)	i
O=C1OC(c2ccccc2)=N/C1=C/c1cccc(OC(=O)c2cccs2)c1	i
COc1cc(N=c2ssnc2Cl)c(OC)cc1Cl	-45.7
CCOC(=O)N1CCN(c2cc(NCCC(=O)O)c3c4c(onc24)-c2ccccc2C3=O)CC1	i
CC(=NNC(=O)c1ccncc1)c1ccc(O)cc1O	-40
COc1cc(-c2ccc(Nc3ccccc3C(=O)O)c(OC)c2)ccc1Nc1ccccc1C(=O)O	i
Cn1c2ccccc2c(=O)c2c(=O)n(-c3ccccc3)c(C3CCCCC3)nc21	i
C=CC(=O)N1C/C(=C/c2ccc(F)cc2)C(=O)/C(=C\c2ccc(F)cc2)C1	i
O=C(CSc1n[nH]c(-c2cccnc2)n1)Nc1ccc([N+](=O)[O-])cc1Br	i
CCN(CC)CCNc1cc(C)nc2c1C(=O)C(=O)C=C2N1CCCCC1	i
Cc1ccccc1S(=O)(=O)c1c(C)cc(C)n(CC(C)C)c1=O	i
CCOC(=O)/C(=C\c1cccnc1)C(=O)c1cc(C(C)=O)c(Nc2ccccc2)s1	i
O=C(O)c1cccc2cccc(-c3c4ccc(=O)c(O)c-4oc4c(O)c(O)ccc34)c12	i
Cc1ccc(S(=O)(=O)N(C(=O)c2ccncc2)c2ccc(OC(=O)c3ccncc3)c3ccccc23)c(C)c1	i
NC(CSC(c1ccccc1)(c1ccccc1)c1cccc2ccccc12)C(=O)O (configuration not stated)	i
Cc1cc(SCC(=O)N/N=C/c2ccc(O)c(O)c2O)c(C)cc1Br	i
Cc1cc(C)nc(/N=c2/ssnc2Cl)c1	-136.6
CCc1ccc(C2=NNC(=Nc3cccc(S(=O)(=O)N(C)C)c3)SC2)cc1	-177.3
Oc1ccc(-c2cnns2)c(O)c1	i
COC(=O)CCC(=O)OC1(C)C(=O)C2=COC(c3ccc(OC)cc3)=CC2=C(Br)C1=O (configuration not stated)	i
Cc1cc(C)n(CCC(=O)N/N=C/c2ccc(O)cc2O)n1	-42
Fc1ccc(N2C(=S)SC(=Nc3ccccc3)C2=Nc2ccccc2)cc1	-49.6
CCc1c(C)c(C#N)c2nc3ccccc3n2c1NC	-65.6
SMILES	HKDC1 act
NNc1ncnc2sc3c(c12)CCC3	-102
Cc1ccc(Cl)cc1NC1=C/C(=N\S(=O)(=O)c2cccs2)c2ccccc2C1=O	i
COc1ccc(-c2cc(N)n(CCC#N)n2)c(OC)c1	i
O=C(Nc1ccc2nc(-c3ccco3)c(-c3ccco3)nc2c1)NC1CC1	i
CSc1nc(N(C)CCO)c2sc3nc(-c4ccco4)c4c(c3c2n1)CCC4	i
O=S(=O)(/N=C/c1c(O)ccc2ccccc12)c1ccccc1	i
COC(=O)c1sc(NC(=O)CSc2nc3nc(C)cc(C)n3n2)c(C(=O)OC)c1C	i
COc1ccc2cc(/C=N/NC(=O)c3c(Cl)cnn3C)c(Cl)nc2c1	-74.9
CCOc1ccccc1Nc1nnc(SCc2nnc(-c3cc(OC)c(OC)c(OC)c3)o2)s1	i
CCC(C)C(N)C1=NC(C(=O)N[C@@H](CC(C)C)C(=O)N[C@H](CCC(=O)[O-])C(=O)N[C@H](C(=O)N[C@H]2CCCCNC(=O)[C@H](CC(N)=O)NC(=O)[C@@H](CC(=O)[O-])NC(=O)[C@H](Cc3cnc[nH]3)NC(=O)[C@@H](Cc3ccccc3)NC(=O)[C@H]([C@@H](C)CC)NC(=O)[C@@H](CCCN)NC2=O)[C@@H](C)CC)CS1.[Zn+2] (some centres not stated)	i
CC(=NNC(=S)N1CC2CCC(CC2)C1)c1cccc(C)n1	-46.5
CCOC(=O)C1=C(Cc2ccc(OC)cc2)C(=O)c2ccccc2C1=O	i
Cn1nccc1C(=O)N1CCN(c2cccc(Cl)c2)CC1	i
O=[N+]([O-])c1ccc(N/N=C/c2ccc(O)c(O)c2O)c(S(=O)(=O)N2CCOCC2)c1	i
Cc1cc(O)c(-c2cc(O)c(C)cc2O)cc1O	i
CNc1sc(C(=O)c2ccc(F)cc2)c(N)c1-c1nc2ccccc2s1	-44.7
COc1ccc(-c2[nH]c(-c3ccc(SC)cc3)nc2SCC(=O)Nc2nccs2)cc1	-54.3
O=C(CNC(=O)c1ccc2c(c1)OCCO2)N/N=C/c1ccc(O)cc1O	-51
N#CC(C#N)=C1SC(=Nc2ccccc2)C(=Nc2ccccc2)N1c1ccccc1	-85.7
COc1cc(NC(=O)c2cnc(N)s2)cc(C(=O)Nc2cccc(C(F)(F)F)c2)c1	i
CCOc1ccc2nc3cc(NCc4ccc(OC)cc4)ccc3c(N)c2c1	i
O=C1C(Nc2ccc(O)cc2)=C/C(=N/S(=O)(=O)c2cccs2)c2ccccc21	i
CCOC(=O)c1c(C)[nH]c(C2=NNC(=Nc3ccccc3)SC2)c1C	-306
O=C(NCCc1ccccc1)C(c1cccs1)N(C(=O)CCl)c1ccc(Cl)cc1 (configuration not stated)	i
CC1=NNC(=O)/C1=C\c1cn(-c2ccccc2)nc1-c1ccc(Cl)cc1	i
O=C(O)c1ccc2ncsc2c1	i
